Published values gathered from unrelated publications.
Compare with care: the assays were run in different laboratories.
Target: Tyrosine-protein kinase CSK (CSK, Homo sapiens, UniProt P41240)

SMILES	read-out	mode	method	concentration	setting	quantity	value
CCCCC(=O)Nc1ccc(-c2ccc3ncn(CCC)c(=O)c3c2)cn1	binding	–	competition with immobilised ligand	0.5 µM	–	remaining binding	94%
CC#CC(=O)N1CCC[C@H]1c1nc(-c2ccc(C(=O)Nc3ccccn3)cc2)c2c(N)nccn12	enzyme activity	inhibitor	–	1 µM	–	inhibition	32%
COc1ccc2oc(-c3ccc4nc(N)oc4c3)c/c(=N\c3ccccc3NC(=O)CCN)c2c1	cell-free assay	–	–	1 µM	–	remaining signal	119%
Cc1ccc(NC(=O)c2ccnc(C(F)(F)F)c2)cc1-c1cc(OCCO)nc(N2CCOCC2)c1	binding	–	competition with immobilised ligand	1 µM	–	remaining binding	95%
Cc1cc(O)c(-c2ccc([C@@H](C)CN(C)C)cc2)c2c1[nH]c(=O)c1sccc12	enzyme activity	inhibitor	–	0.1 µM	lysate	inhibition	2.59%
C1=C/COCc2cc(ccc2OCCN2CCCC2)Nc2nccc(n2)-c2cccc(c2)COC/1	cell-free assay	–	–	0.1 µM	–	remaining signal	88%
C#Cc1cc(-c2cc(Nc3nc(N[C@@H](C)c4ccc(F)cn4)ncc3Cl)n[nH]2)ccc1C=O	enzyme activity	inhibitor	–	0.2 µM	–	inhibition	14%
CN1CCN(C(=O)c2ccc(NC(=O)Nc3ccc(N(C)c4ccnc(Nc5ccc(CS(C)(=O)=O)cc5)n4)cc3)cc2)CC1	binding	–	competition with immobilised ligand	1 µM	–	remaining binding	62%
CO[C@@H]1[C@H](N(C)C(=O)c2ccccc2)C[C@H]2O[C@]1(C)n1c3ccccc3c3c4c(c5c6ccccc6n2c5c31)C(=O)NC4	enzyme activity	inhibitor	–	1 µM	–	inhibition	0%
